What is called IC50 is the concentration needed to halve the response being measured. By MIC90 is commonly meant the lowest concentration that inhibits either 90% of growth or 90% of the strains tested, depending on the study. Read a high MIC90 as lower susceptibility. In general, CC50 refers to the concentration at which the toxic effect on the cells reaches its halfway point.

We go through 20 compounds from ChEMBL document CHEMBL5532690, “Antitubercular activity of 2-mercaptobenzothiazole derivatives targeting Mycobacterium tuberculosis type II NADH dehydrogenase” (RSC Med Chem, 2024).

The subject of data set [1] is Mycobacterium tuberculosis. Description: Antitubercular activity against Mycobacterium tuberculosis H37Rv mc2 6230 assessed as inhibition of intracellular ATP synthesis incubated for 24 hrs by BacTiter-Glo microbial cell viability assay. The format is functional, organism-based. The note with it: H37Rv mc2 6230, 24 h. The essentials:
(§1)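 Mid-log cultures were adjusted to OD600 0.05 and exposed to compounds at 37 °C for 24 h. BacTiter-Glo reagent was then added for 12 min and luminescence was read. H37Ra and BCG were grown in 7H9 with glycerol, Tween 80 and ADS. mc2 6230 was grown with tyloxapol plus methionine, leucine, arginine and pantothenate. Values are the mean of triplicates.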

In data set [2] the test system is Mycobacterium tuberculosis. Description: Antitubercular activity against Mycobacterium tuberculosis H37Rv mc2 6230 measured after 10 days by liquid broth microdilution assay. The note with it: H37Rv mc2 6230, 240 h, time 10 day. Format: functional. Summed up: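 Broth microdilution in 7H9 with glycerol, ADS and 0.05% tyloxapol, supplemented with L-methionine, L-leucine (50 mg L−1 each), L-arginine (200 mg L−1) and D-pantothenate (24 mg L−1). Inoculum was diluted to OD600 0.005 (1.0 × 10^6 CFU ml−1) and added to two-fold serial dilutions. After 10 days at 37 °C, MIC was the lowest concentration without visible turbidity.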
A general note: Broth dilution looks for growth in wells or tubes with falling amounts of substance.

Data set [3] relates to Mycobacterium tuberculosis. Description: Antitubercular activity against Mycobacterium tuberculosis H37Ra measured after 10 days by liquid broth microdilution assay. Format: functional. The note with it: 240 h, time 10 day. Summed up: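 Broth microdilution in 7H9 with 0.2% glycerol, 0.05% Tween 80 and 10% ADS. Mid-log cultures (OD600 0.4–0.6) were diluted to OD600 0.005 (1.0 × 10^6 CFU ml−1) and added to two-fold serial compound dilutions. Plates were incubated at 37 °C for 10 days and read visually. MIC was the lowest concentration with no turbidity.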

For data set [4], the system named is Mycobacterium tuberculosis. Briefly: Antitubercular activity against Mycobacterium tuberculosis H37Ra assessed as inhibition of intracellular ATP synthesis incubated for 24 hrs by BacTiter-Glo microbial cell viability assay. The format is functional, organism-based. Summed up:
as §1

Data set [5] has as its system Mycobacterium tuberculosis. Briefly: Bactericidal activity against Mycobacterium tuberculosis H37Rv mc2 6230 assessed as reduction in bacterial load measured after 5 days. The format is functional, organism-based. The note with it: time 5.0 day. Summed up: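 Mid-log bacilli in supplemented 7H9 were adjusted to OD600 0.005 and exposed to a range of concentrations for 5 days at 37 °C. Cultures were 10-fold serially diluted and spotted on 7H10 agar, which was incubated for 3–4 weeks for CFU counts. MBC90 was a 90% fall from the initial inoculum. Triplicates; Student's t-test.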

Data set [6] relates to Mycobacterium tuberculosis. Briefly: Bactericidal activity against Mycobacterium tuberculosis H37Rv mc2 6230 assessed as reduction in bacterial load at 4 times MIC measured after 5 days. Format: functional, organism-based. The note with it: time 5.0 day.
A short description of data set [7]: Cytotoxicity against human HepG2 cells assessed as reduction in cell viability by MTT assay. The format is toxicity, cell-based. The essentials:
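HepG2 cells in DMEM with 10% FBS, streptomycin, penicillin, 10 mM HEPES and 2 mM L-glutamine were seeded at 1 × 10^4 cells/well and incubated for 24 h (37 °C, 5% CO2). […] two-fold dilutions spanning 1000–0.48 μg ml−1 were applied. MTT (2.5 mg ml−1 in PBS) was added; formazan was dissolved in DMSO and read at 570 nm. CC50 = 50% viability loss. Triplicates.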
(In general: Tetrazolium assays rely on reduction of a dye to a coloured formazan, in cell work by metabolically active cells.)

Data set [8] in a line: Selectivity index, ratio of CC50 for cytotoxicity against human HepG2 cells to MIC90 for antitubercular activity against Mycobacterium tuberculosis. Format: toxicity, cell-based. The note with it: read-out: Selectivity Index. Summed up: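 Selectivity index calculated as HepG2 MTT CC50 divided by MIC90.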

Molecules are shown by their SMILES. ≈ marks a conversion by molar mass, not a printed value. Calls of active or inactive are those of the source. The rule behind the calls is not given here.

`O=C(CSc1nc2c(Br)cc(C(F)(F)F)cc2s1)NC1CCCCC1`: the IC50 was 56 µg/mL (≈ 124 µM) in data set [1] and 25.7 µg/mL (≈ 56.7 µM) in data set [4]. Besides, the MIC90 in data set [2] and in data set [3] was 64 µg/mL (≈ 141 µM) throughout.
For the compound `O=C(CSc1nc2ccc(OC(F)(F)F)cc2s1)NC1CCCCC1`, the IC50 in data set [1] came to 66.2 µg/mL (≈ 170 µM); in data set [4], 23.4 µg/mL (≈ 59.9 µM). Also, the results for the MIC90 in data set [2] and in data set [3] were 32 µg/mL (≈ 82 µM) and 64 µg/mL (≈ 164 µM), respectively.
Regarding `O=C(CSc1nc2c(Br)cc(F)cc2s1)NC1CCCCC1`, the half-maximal inhibitory concentration (IC50) came to 14.7 µg/mL (≈ 36.4 µM) in data set [1] and 18.7 µg/mL (≈ 46.3 µM) in data set [4]. Further, the MIC90 in data set [2] and in data set [3] was 8 µg/mL (≈ 19.8 µM) in each case. Further, the Activity result in data set [5] is “Dose-Dependent Effect”. Moreover, the result in data set [6] was Active. Besides, in data set [7], the cytotoxic concentration (CC50) is 89.4 µg/mL (≈ 222 µM). Moreover, the selectivity ratio in data set [8] is 5.58.
Take `Cc1cc(C)c2nc(SCC(=O)NC3CCCCC3)sc2c1`: the IC50 in data set [1] and in data set [4] was 16.3 µg/mL (≈ 48.7 µM) throughout. Further, the MIC90 in data set [2] and in data set [3] was 8 µg/mL (≈ 23.9 µM) in each case. In data set [5], the Activity entry was “Dose-Dependent Effect”. Also, the outcome in data set [6] was Active. Besides, the CC50 in data set [7] amounted to 247 µg/mL (≈ 739 µM). Also, in data set [8], the selectivity ratio is 15.4.
As to `C=C(C)[C@H]1Cc2c(ccc3c2O[C@@H]2COc4cc(OC)c(OC)cc4[C@@H]2C3=O)O1` [ROTENONE], the MIC90 in data set [2] and in data set [3] was above 64 µg/mL each time.
For `O=C(CSc1nc2ccc(F)cc2s1)NC1CCCCC1`, the IC50 came to 56.9 µg/mL (≈ 175 µM) in data set [1] and 36.5 µg/mL (≈ 113 µM) in data set [4]. In addition, the values for the MIC90 in data set [2] and in data set [3] were 4 µg/mL (≈ 12.3 µM) and 16 µg/mL (≈ 49.3 µM), respectively.
For the compound `CC/C(=C(\c1ccccc1)c1ccc(OCCN(C)C)cc1)c1ccccc1` [TAMOXIFEN], the CC50 in data set [7] turned out to be 6.15 µg/mL (≈ 16.6 µM).
`O=C(CSc1nc2ccc(C(F)(F)F)cc2s1)NC1CCCCC1`: the figures for the IC50 in data set [1] and in data set [4] were 51 µg/mL (≈ 136 µM) and 30.9 µg/mL (≈ 82.5 µM), respectively. For the same compound, the results for the MIC90 in data set [2] and in data set [3] were 64 µg/mL (≈ 171 µM) and 32 µg/mL (≈ 85.5 µM), respectively.
Turning to `NNC(=O)c1ccncc1` [ISONIAZID], the MIC90 is 0.06 µg/mL (≈ 0.438 µM) in data set [2] and 0.015 µg/mL (≈ 0.109 µM) in data set [3].
On to `O=C(CSc1nc2ccc(Br)cc2s1)NC1CCCCC1`, for which the IC50 in data set [1] amounted to 49.8 µg/mL (≈ 129 µM); in data set [4], 34.4 µg/mL (≈ 89.2 µM). In addition, the MIC90 in data set [2] was determined as 32 µg/mL (≈ 83 µM); in data set [3], 64 µg/mL (≈ 166 µM).
As for `O=C(CSc1nc2ccccc2c(=O)[nH]1)NC1CCCCC1`, the IC50 was 2.23 µg/mL (≈ 7.01 µM) in data set [1] and 8.55 µg/mL (≈ 26.9 µM) in data set [4]. The MIC90 in data set [2] and in data set [3] was 0.5 µg/mL (≈ 1.58 µM) in each case. In data set [7], the CC50 amounted to 48.8 µg/mL (≈ 154 µM). Besides, the selectivity ratio in data set [8] turned out to be 391.
For the compound `CC(C)c1ccc2nc(SCC(=O)NC3CCCCC3)sc2c1`, the IC50 in data set [1] and in data set [4] was 9.35 µg/mL (≈ 26.8 µM) in each case. Moreover, the MIC90 in data set [2] and in data set [3] was 4 µg/mL (≈ 11.5 µM) in each case. In data set [5], the Activity result was “Dose-Dependent Effect”. The result in data set [6] was Active. Moreover, in data set [7], the cytotoxic concentration (CC50) was found to be 423 µg/mL (≈ 1210 µM). In addition, in data set [8], the selectivity ratio came to 26.5.
Turning to `O=C(CSc1nc2c(ccc3ccccc32)s1)NC1CCCCC1`, the half-inhibitory concentration (IC50) in data set [1] stood at 33 µg/mL (≈ 92.5 µM); in data set [4], 36.6 µg/mL (≈ 103 µM). Also, the MIC90 in data set [2] and in data set [3] was 128 µg/mL (≈ 359 µM) each time.
Take `O=C(CSc1nc2ccc([N+](=O)[O-])cc2s1)NC1CCCCC1`: the half-inhibitory concentration (IC50) in data set [1] amounted to 24.4 µg/mL (≈ 69.6 µM); in data set [4] it was 36.3 µg/mL (≈ 103 µM). The MIC90 in data set [2] and in data set [3] was 16 µg/mL (≈ 45.5 µM) each time.
With `O=C(CSc1nc2ccccc2s1)NC1CCCCC1`, the IC50 came out at 40.6 µg/mL (≈ 133 µM) in data set [1] and 26.6 µg/mL (≈ 86.9 µM) in data set [4]. Besides, the MIC90 in data set [2] and in data set [3] was 64 µg/mL (≈ 209 µM) each time.
`Cc1ccc2nc(SCC(=O)NC3CCCCC3)sc2c1`: the IC50 turned out to be 34.9 µg/mL (≈ 109 µM) in data set [1] and 14.1 µg/mL (≈ 43.9 µM) in data set [4]. Further, the MIC90 in data set [2] and in data set [3] was 32 µg/mL (≈ 99.8 µM) each time.
Consider `O=C(CSc1nc2ccc(Cl)cc2s1)NC1CCCCC1`, for which the IC50 was 38.2 µg/mL (≈ 112 µM) in data set [1] and 48.6 µg/mL (≈ 143 µM) in data set [4]. Besides, the values for the MIC90 in data set [2] and in data set [3] were 16 µg/mL (≈ 46.9 µM) and 32 µg/mL (≈ 93.9 µM), respectively.
On the same counts, the results for `O=C(CSc1nc2c(Br)cc(OC(F)(F)F)cc2s1)NC1CCCCC1` are 35.8 µg/mL (≈ 76.3 µM), 36.6 µg/mL (≈ 77.9 µM), 128 µg/mL (≈ 273 µM) and 128 µg/mL (≈ 273 µM).
As to `CO[C@H]1/C=C/O[C@@]2(C)Oc3c(C)c(O)c4c(O)c(c(/C=N/N5CCN(C)CC5)c(O)c4c3C2=O)NC(=O)/C(C)=C\C=C\[C@H](C)[C@H](O)[C@@H](C)[C@@H](O)[C@@H](C)[C@H](OC(C)=O)[C@@H]1C` [RIFAMPIN], the MIC90 is 0.03 µg/mL (≈ 0.0365 µM) in data set [2] and 0.015 µg/mL (≈ 0.0182 µM) in data set [3].
As for `CC(C)/N=c1\cc2n(-c3ccc(Cl)cc3)c3ccccc3nc-2cc1Nc1ccc(Cl)cc1` [CLOFAZIMINE], the MIC90 in data set [2] and in data set [3] was 0.25 µg/mL (≈ 0.528 µM) in each case. Moreover, the CC50 in data set [7] was found to be 49 µg/mL (≈ 104 µM). Further, the selectivity ratio in data set [8] worked out at 223.
